Series [1] in a line: (§1) Inhibition of IL-1beta-induced PGE2 production in human HCA-7 cells at 1 uM after 72 hrs by EIA. The series is classed as functional. The settings on record: HCA-7, 72 h. A digest of the protocol: (§2)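 HCA-7 colon cancer cells were grown overnight in DMEM/10% FBS, then serum-starved for 18 h. They were stimulated with 10 ng/ml IL-1β together with compound (DMSO solution) in serum-free medium for 72 h. PGE2 in the supernatant was measured by EIA. Single-concentration screening was at 1 µM, giving % reduction ± SD (n = 3). EC50 values came from increasing concentrations. Celecoxib served as the positive control.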

Series [2] can be described thus: Inhibition of IL-1beta-induced PGE2 production in human HCA-7 cells after 72 hrs by EIA. As to conditions: HCA-7, 72 h. The series is classed as functional, cell-based. A digest of the protocol:
as §2

Series [3] concerns the target T1, Prostaglandin G/H synthase 2 (Homo sapiens, UniProt P35354).
T1 sequence (P35354 whole entry): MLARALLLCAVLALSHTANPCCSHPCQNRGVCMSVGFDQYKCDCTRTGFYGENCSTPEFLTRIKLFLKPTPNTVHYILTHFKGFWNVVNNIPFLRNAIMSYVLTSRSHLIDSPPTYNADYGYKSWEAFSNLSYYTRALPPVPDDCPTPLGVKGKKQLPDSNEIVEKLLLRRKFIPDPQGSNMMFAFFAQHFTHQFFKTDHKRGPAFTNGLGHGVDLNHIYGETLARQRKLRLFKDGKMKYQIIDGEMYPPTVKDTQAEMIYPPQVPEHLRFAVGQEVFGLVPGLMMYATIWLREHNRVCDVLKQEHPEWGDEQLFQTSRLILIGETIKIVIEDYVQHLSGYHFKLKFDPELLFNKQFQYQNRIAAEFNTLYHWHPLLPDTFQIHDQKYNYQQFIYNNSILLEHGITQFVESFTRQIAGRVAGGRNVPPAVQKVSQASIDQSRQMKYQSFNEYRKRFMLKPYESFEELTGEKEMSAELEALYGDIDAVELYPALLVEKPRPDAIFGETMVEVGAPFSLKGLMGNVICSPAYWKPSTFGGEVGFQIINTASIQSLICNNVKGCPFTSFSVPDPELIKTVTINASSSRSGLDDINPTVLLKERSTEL
Put plainly: (§3) Inhibition of COX-2 (unknown origin) at 5 uM. As to conditions: 5 µM. A digest of the protocol: (§4)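 Cell-free COX-2 activity measured with a fluorescent COX inhibitor screening kit, run per the kit instructions. Compounds were tested at 5 µM. Results are given as % inhibition ± SD (n = 3). Celecoxib served as the positive control. Dose-response curves were not run.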

In series [4] the target is T2, COX-2 (Prostaglandin G/H synthase 2) (Homo sapiens, UniProt P35354).
T2 sequence (P35354 whole entry): T1 sequence (P35354 whole entry)
Described as §3. In short, it runs like this:
as §4

The test system of the next series is HCA-7. Described as §1. It is filed as functional. In short, it runs like this: as §2
The target in series [5] is HCA-7 cells (Homo sapiens). Put plainly: Inhibition of PGE2 production in human HCA-7 cells.

Consider 29 compounds from ChEMBL document CHEMBL2311381, “Synthesis and biological activity of aminophthalazines and aminopyridazines as novel inhibitors of PGE2 production in cells” (Bioorg Med Chem Lett, 2013).

The source made the active and inactive calls. The rule behind the calls is not given here.

Consider `Cc1ccc(Nc2nnc(-c3cccc(Cl)c3)c3ccccc23)cc1`, for which the inhibition at 1 µM in series [1] stood at 75.2%. Besides, the EC50 in series [2] was found to be 860 nM. Besides, in series [3], the “inhibition (INH)” value is reported as “Not Active”.

With `Cc1ccc(Nc2ccc(-c3ccccc3)nn2)cc1`, at 1 µM the inhibition in series [1] was 62.5%.

In series [1], `COc1ccc(-c2nnc(Nc3ccc(C)cc3)c3ccccc23)cc1` showed an inhibition at 1 µM of 98.3%. Moreover, in series [2], the EC50 is 32 nM. In addition, the “inhibition (INH)” value in series [3] is listed as “Not Active”.

On to `Cc1ccc(Nc2nnc(-c3cncnc3)c3ccccc23)cc1`, for which the inhibition at 1 µM in series [1] turned out to be 15.1%.

The compound `CCOc1ccc(-c2nnc(Nc3ccc(C)cc3)c3ccccc23)cc1` showed an inhibition at 1 µM in series [1] of 75.3%. In series [2], this compound showed an EC50 of 570 nM. Also, in series [3], the “inhibition (INH)” value is recorded as “Not Active”.

Take `Cc1ccc(Nc2nnc(-c3ccc(OC(C)C)cc3)c3ccccc23)cc1`: testing at 1 µM in series [1] gave an inhibition of 76.7%. The compound also gave an EC50 in series [2] of 700 nM. The “inhibition (INH)” value in series [3] is listed as “Not Active”.

`CCc1ccc(Nc2nnc(-c3ccc(OC)cc3)c3ccccc23)cc1` came in with an inhibition at 1 µM in series [1] of 85%. The compound further registered an EC50 in series [2] of 930 nM. In addition, in series [3], the “inhibition (INH)” value is recorded as “Not Active”.

In series [1], `Cc1ccc(Nc2nnc(-c3ccc(N(C)C)cc3)c3ccccc23)cc1` showed an inhibition at 1 µM of 94.4%. In series [2], this compound yielded an EC50 of 420 nM. In series [4], this compound had an inhibition at 5 µM of 14.2%.

For `COc1ccc(-c2nnc(Nc3ccc(OCC(N)=O)cc3)c3ccccc23)cc1`, the inhibition entry in the series on HCA-7 is “inactive”.

Compound `COc1ccc(-c2nnc(Nc3ccccc3)c3ccccc23)cc1` yielded an inhibition at 1 µM in series [1] of 97.3%. Further, in series [2], the EC50 is 20 nM. The inhibition at 5 µM in series [4] was 3%.

Take `COc1ccc(-c2nnc(Nc3ccc(Oc4ccccc4)cc3)c3ccccc23)cc1`: the inhibition at 1 µM in series [1] worked out at 92.6%. In series [2], this compound showed an EC50 of 90 nM. The “inhibition (INH)” value in series [3] is “Not Active”.

As to `NS(=O)(=O)c1ccc(Nc2nnc(-c3ccccc3)c3ccccc23)cc1`, the inhibition result in the series on HCA-7 was “inactive”.

As for `Cc1ccc(Nc2nnc(-c3ccc4c(c3)OCO4)c3ccccc23)cc1`, in series [1], the inhibition at 1 µM worked out at 59%.

In series [1], `Cc1ccc(Nc2nnc(-c3cccc(-c4ccccc4)c3)c3ccccc23)cc1` had an inhibition at 1 µM of 84.2%. For the same compound, the EC50 in series [2] stood at 540 nM. Also, in series [3], the “inhibition (INH)” value is given as “Not Active”.

In turn, `CCOC(=O)c1ccc(Nc2nnc(-c3ccccc3)c3ccccc23)cc1` showed an inhibition at 1 µM in series [1] of 18.4%.

In the case of `Cc1ccc(Nc2nnc(-c3ccccc3Cl)c3ccccc23)cc1`, the inhibition at 1 µM in series [1] is 97.2%. The compound also gave an EC50 in series [2] of 380 nM. The “inhibition (INH)” value in series [3] is given as “Not Active”.

As to `c1ccc(Oc2ccc(Nc3nnc(-c4ccccc4)c4ccccc34)cc2)cc1`, in series [1], 1 µM produced 71.2% inhibition. The “inhibition (INH)” value in series [3] is “Not Active”.

In series [1], `Oc1ccc(Nc2nnc(-c3ccccc3)c3ccccc23)cc1` returned an inhibition at 1 µM of 26.7%.

For `Clc1cccc(Nc2nnc(-c3ccccc3)c3ccccc23)c1`, the inhibition at 1 µM in series [1] turned out to be 79.4%. In series [2], this compound gave an EC50 of 500 nM. 5 µM produced 10.1% inhibition in series [4].

As for `COc1cccc(-c2nnc(Nc3ccc(C)cc3)c3ccccc23)c1`, the inhibition at 1 µM in series [1] worked out at 62%.

Turning to `COc1ccc(N(C)c2nnc(-c3ccccc3)c3ccccc23)cc1`, in series [1], at 1 µM the inhibition was 92.4%. The EC50 in series [2] is 220 nM. In series [4], this compound had an inhibition at 5 µM of 21.4%.

`COc1ccc(-c2ccc(Nc3ccc(C)cc3)nn2)cc1` had an inhibition at 1 µM in series [1] of 49%.

`COc1ccc(Nc2nnc(-c3ccc(C(=O)NCCO)cc3)c3ccccc23)cc1` gave an inhibition at 1 µM in series [1] of 39.2%.

In series [1], `Cc1cccc(Nc2nnc(-c3ccccc3)c3ccccc23)c1` had an inhibition at 1 µM of 74.1%. In addition, the 50% effective concentration (EC50) in series [2] was 760 nM. Moreover, the “inhibition (INH)” value in series [3] is “Not Active”.

Turning to `Clc1ccc(-c2csc(Nc3ccc(Oc4ccccc4)cc3)n2)cc1`, the EC50 in series [5] and in series [2] was 330 nM in each case.

For the compound `Cc1ccc(Nc2nnc(-c3ccccc3)c3ccccc23)cc1`, at 1 µM the inhibition in series [1] was 98.9%. In series [2], this compound showed an EC50 of 31 nM. In series [4], this compound showed an inhibition at 5 µM of 23%.

As for `COc1ccc(-c2nnc(Nc3cccc(C)c3)c3ccccc23)cc1`, in series [1], the inhibition at 1 µM was determined as 87.5%. In series [2], this compound gave an EC50 of 640 nM. The “inhibition (INH)” value in series [3] is “Not Active”.

As for `COc1ccc(-c2nnc(N(C)c3ccc(C)cc3)c3ccccc23)cc1`, in series [1], the inhibition at 1 µM was found to be 87%. Besides, the EC50 in series [2] was found to be 50 nM. For the same compound, in series [3], the “inhibition (INH)” value is “Not Active”.

In series [1], `COc1ccccc1-c1nnc(Nc2ccc(C)cc2)c2ccccc12` had an inhibition at 1 µM of 77.2%. In addition, the EC50 in series [2] was determined as 590 nM. In addition, in series [3], the “inhibition (INH)” value is “Not Active”.
